Reference: ChEMBL document CHEMBL4602700, “Discovery of WD Repeat-Containing Protein 5 (WDR5)-MYC Inhibitors Using Fragment-Based Methods and Structure-Based Design” (J Med Chem, 2020)
Activity calls are given as the source filed them. No cut-off for these calls is given here.

What was measured:
[1] = molecular target: T1, WD repeat-containing protein 5 (Homo sapiens, UniProt P61964); experiment: Binding affinity to recombinant human His/FLAG-tagged WDR5 (22 to 334 residues) expressed in Escherichia coli expression system using FITC-AHx-SEEEIDVVSV as substrate by fluorescence polarization assay
[2] = molecular target: MLL1-ASH2L/RbBP5/WDR5/DPY30 (Homo sapiens) (UniProt P61964+Q03164+Q9UBL3+Q15291+Q9C005); experiment: Inhibition of MLL1/WDR5/RBBP5/ASH2L/DPY30 complex (unknown origin) assessed as reduction in histone methyltransferase activity; type: protein assay
[3] = molecular target: T1, WD repeat-containing protein 5; experiment: Inhibition of WDR5 in human HEK293T cells assessed as reduction in WDR5-MYC interaction at 5 uM incubated for 24 hrs by immunoprecipitation analysis; type: cell-based; details: HEK-293T
How it was run: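 Intact HEK293 cells (WDR5-FLAG/c-MYC-HA) at ~70% confluence, PBS-washed, treated 24 h with 5 μM compound in OptiMEM; lysates α-FLAG immunoprecipitated overnight at 4 °C, MYC co-precipitation immunoblotted, input blotted for MYC levels; normalized to vehicle; minimum two biological repeats.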

[4] = molecular target: T1, WD repeat-containing protein 5; experiment: Inhibition of N-terminal FLAG-tagged human full-length WDR5 expressed in HEK293T cells harboring human C-terminal HA-tagged c-MYC assessed as reduction in WDR5-MYC interaction at 50 uM by immunoprecipitation analysis; details: HEK-293T
[5] = molecular target: T1, WD repeat-containing protein 5; experiment: Inhibition of N-terminal FLAG-tagged human full-length WDR5 expressed in HEK293T cells harboring human C-terminal HA-tagged c-MYC assessed as reduction in MYC recruitment C7orf40 binding site at 20 uM incubated for 10 hrs by chromatin immunoprecipitation analysis; type: cell-based; details: HEK-293T
How it was run: (§1)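 HEK293 cells expressing HA-MYC and GFP grown to ~70% confluence, PBS-washed, treated 10 h in OptiMEM. Crosslinked 1% formaldehyde 10 min at room temperature, quenched with 125 mM glycine. Sonicated chromatin, α-HA ChIP; qPCR percent input against a 30-fold dilution of decrosslinked chromatin. One-tailed t-test; minimum three independent biological repeats.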

[6] = molecular target: T1, WD repeat-containing protein 5; experiment: Inhibition of N-terminal FLAG-tagged human full-length WDR5 expressed in HEK293T cells harboring human C-terminal HA-tagged c-MYC assessed as reduction in MYC recruitment RPS14 binding site at 20 uM incubated for 10 hrs by chromatin immunoprecipitation analysis; type: cell-based; details: HEK-293T; how it was run: as §1
[7] = molecular target: T1, WD repeat-containing protein 5; experiment: Inhibition of N-terminal FLAG-tagged human full-length WDR5 expressed in HEK293T cells harboring human C-terminal HA-tagged c-MYC assessed as reduction in MYC recruitment RPL5 binding site at 20 uM incubated for 10 hrs by chromatin immunoprecipitation analysis; type: cell-based; details: HEK-293T; how it was run: as §1
[8] = molecular target: T1, WD repeat-containing protein 5; experiment: Inhibition of N-terminal FLAG-tagged human full-length WDR5 expressed in HEK293T cells harboring human C-terminal HA-tagged c-MYC assessed as reduction in MYC recruitment […] binding site at 20 uM incubated for 10 hrs by chromatin immunoprecipitation analysis; type: cell-based; details: HEK-293T; how it was run: as §1
[9] = molecular target: T1, WD repeat-containing protein 5; experiment: Inhibition of N-terminal FLAG-tagged human full-length WDR5 expressed in HEK293T cells harboring human C-terminal HA-tagged c-MYC assessed as reduction in MYC recruitment RNPS1 binding site at 20 uM incubated for 10 hrs by chromatin immunoprecipitation analysis; type: cell-based; details: HEK-293T; how it was run: as §1
[10] = molecular target: T1, WD repeat-containing protein 5; experiment: Inhibition of N-terminal FLAG-tagged human full-length WDR5 expressed in HEK293T cells harboring human C-terminal HA-tagged c-MYC assessed as reduction in MYC recruitment ZFPM1 binding site at 20 uM incubated for 10 hrs by chromatin immunoprecipitation analysis; type: cell-based; details: HEK-293T; how it was run: as §1

Row | SMILES | Kd [1] | inhibition [2] | inhibition [3] | inhibition [4] | other results
1 | O=S(=O)(Nc1nc2ccccc2s1)c1cc(Br)cc(Cl)c1O | 32 µM |  |  |  | 
2 | O=S(=O)(Nc1cnn(C2CCCC2)c1)c1cc(Br)cc(Cl)c1O |  | Active | inactive | Active | 
3 | O=S(=O)(Nc1cn(C(C2CC2)C2CC2)cn1)c1cc(Br)cc(Cl)c1O | 1.2 µM |  |  |  | 
4 | O=C(c1nc(NS(=O)(=O)c2cc(Br)cc(Cl)c2O)cn1C1CCCC1)N1CCC(C2CCCN2)CC1 (configuration not stated) | 5 µM |  |  |  | 
5 | O=S(=O)(Nc1cn(C2CCNC2)cn1)c1cc(Br)cc(Cl)c1O (configuration not stated) | 11 µM |  |  |  | 
6 | O=S(=O)(Nc1cn(CC2CCCO2)cn1)c1cc(Br)cc(Cl)c1O (configuration not stated) | 8 µM |  |  |  | 
7 | O=S(=O)(Nc1cn(CC2CC2)cn1)c1cc(Br)cc(Cl)c1O | 2.1 µM |  |  |  | 

Now from value to compound, other results behind:

Row | Kd [1] | inhibition [2] | inhibition [3] | inhibition [4] | SMILES | other results
8 |  | Active | Active | Active | CNC(=O)c1nc(NS(=O)(=O)c2cc(Br)cc(Cl)c2O)cn1C1CCCC1 | 
9 | 0.4 µM |  | Active | Active | O=S(=O)(Nc1cn(C2CCCC2)cn1)c1cc(Br)cc(Cl)c1O | 
10 |  | Active | Active | Active | CS(=O)(=O)c1nc(NS(=O)(=O)c2cc(Br)cc(Cl)c2O)cn1C1CCCC1 | inhibition [5]: Active; inhibition [6]: Active; inhibition [7]: Active; inhibition [8]: inactive; inhibition [9]: Active; inhibition [10]: inactive
11 |  | Active | Active | Active | CCOC(=O)c1nc(NS(=O)(=O)c2cc(Br)cc(Cl)c2O)cn1C1CCCC1 | 
